# In ChEMBL document CHEMBL1153806, “Preclinical efficacy of a carboxylesterase 2-activated prodrug of doxazolidine” (J Med Chem, 2009):
# Calls of active or inactive are those of the source. The calls are words filed in the database; no cut-off is given here.
# Key:
# Mus musculus [1] = test: Toxicity in athymic nude mouse xenografted with human NCI-H1435 cells expressing CES2 gene assessed as occurrence of fatty liver administered with six iv injection of 4 mg/kg by hematoxylin/eosin staining-based microscopy; format: organism-based; design: dose 4 mg/kg, route intravenous; conditions: in vivo
# Summary of the method: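 Female athymic nude mice, 4–6 weeks old, 10 per group. About 2 × 10⁶ H1435 cells were implanted s.c. into the left flank. I.v. tail-vein doses (Dox-equivalent) were given on days 7, 14, 21, 56, 63 and 70 in 5% DMSO/95% D5W. At sacrifice, organs were fixed in 10% formalin for 24 h and paraffin-embedded. Sections were cut at 4 µm and stained with hematoxylin/eosin for microscopy.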
# NCI-H1435 [2] = test: Antitumor activity against human NCI-H1435 cells expressing CES2 gene xenografted in athymic nude mouse assessed as inhibition of tumor growth at 3 mg/kg, iv administered on day 7, 14 and 21 after tumor implantation; format: functional, organism-based; design: dose 3 mg/kg
# Summary of the method: (§1)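 Athymic nude females, 4–6 weeks old, given ~2 × 10⁶ H1435 cells s.c. in the left flank on day 0; 10 mice/group. I.v. tail-vein doses (Dox-equivalent mg/kg) in 5% DMSO/95% D5W on days 7, 14 and 21, with all groups retreated on days 56, 63 and 70; vehicle controls. Caliper volume π × short² × long/6. Cube roots analysed with day-7 size as baseline covariate, by period.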
# Mus musculus [3] = test: Toxicity in athymic nude mouse xenografted with human NCI-H1435 cells expressing CES2 gene assessed as occurrence of fatty liver administered with six iv injection of 3 mg/kg by hematoxylin/eosin staining-based microscopy; format: organism-based; design: dose 3 mg/kg, route intravenous; conditions: in vivo
# Summary of the method: (§2)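 Hearts and livers taken from the H1435 nude-mouse study (six i.v. injections) after CO₂/cervical dislocation. Fixed in 10% formalin for 24 h, paraffin-embedded, and cut at 4 µm. Slides deparaffinized in xylene and ethanol, stained with Mayer's hematoxylin for 2 min, blued in 1% ammonium hydroxide, and counterstained with eosin for 30 s. Examined by light microscopy.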
# HepG2 [4] = test: Antitumor activity against human HepG2 cells expressing CES2 gene xenografted in pentyl PABC-doxazolidine-treated NOD/SCID mouse assessed as slowing of large, rapidly growing tumor growth at 5 mg/kg, iv administered on day 52 after tumor implantation; format: functional, organism-based; design: dose 5 mg/kg
# Summary of the method: (§3)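 NOD/SCID females, 4–6 weeks old, each given ~1.5 × 10⁷ N-Hep G2 cells s.c. in the left flank; 10 mice/group. Dosed i.v. by tail vein on days 7, 14 and 21, in mg/kg Dox-equivalent, from DMSO diluted into D5W (5% DMSO/95% D5W), 100 µL/mouse. Vehicle-only controls. The 3 mg/kg group was redosed at 5 mg/kg on days 45 and 52. Tumor volume (π × short diameter² × long diameter/6) measured weekly.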
# NCI-H1435 [5] = test: Antitumor activity against human NCI-H1435 cells expressing CES2 gene xenografted in athymic nude mouse assessed as slowing of tumor growth at 4 mg/kg, iv administered as three weekly infusion from day 21 to 56 after tumor implantation; format: functional, organism-based; design: dose 4 mg/kg; summary of the method: as §1
# [6] = Toxicity in pentyl PABC-doxazolidine-treated NOD/SCID mouse xenografted with human HepG2 cells expressing CES2 gene assessed as mortality rate at 5 mg/kg, iv administered on day 45 after tumor implantation; format: organism-based; design: dose 5 mg/kg, route intravenous; conditions: in vivo, read-out: Activity
# Summary of the method: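 NOD/SCID females carried s.c. left-flank N-Hep G2 xenografts (about 1.5 × 10⁷ cells). They first received i.v. 3 mg/kg Dox-equivalent on days 7, 14 and 21. The same group was then redosed i.v. at 5 mg/kg on days 45 and 52 in 5% DMSO/95% D5W. There were 10 mice per group. Deaths were counted to the end of the study.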
# Mus musculus [7] = test: Toxicity in NOD/SCID mouse xenografted with human HepG2 cells expressing CES2 gene at 3 mg/kg, iv administered on day 7, 14 and 21 after tumor implantation; format: organism-based; design: dose 3 mg/kg, route intravenous; conditions: in vivo
# HepG2 [8] = test: Antitumor activity against human HepG2 cells expressing CES2 gene xenografted in NOD/SCID mouse assessed as inhibition of tumor growth at 4 to 5 mg/kg, iv administered on day 7, 14 and 21 after tumor implantation; format: functional, organism-based; summary of the method: as §3
# Mus musculus [9] = test: Toxicity in athymic nude mouse xenografted with human NCI-H1435 cells expressing CES2 gene assessed as occurrence of diarrhea at 3 to 4 mg/kg, iv administered on day 7, 14 and 21 after tumor implantation; format: organism-based; design: dose 3-4 mg/kg, route intravenous; conditions: in vivo
# Mus musculus [10] = test: Toxicity in NOD/SCID mouse xenografted with human HepG2 cells expressing CES2 gene assessed as body weight change at 3 mg/kg, iv administered on day 7, 14 and 21 after tumor implantation; format: organism-based; design: dose 3 mg/kg, route intravenous; conditions: in vivo
# Summary of the method: (§4)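 Same NOD/SCID N-Hep G2 flank xenograft model: i.v. tail-vein dosing on days 7, 14 and 21 in 5% DMSO/95% D5W, doses in Dox-equivalent mg/kg, 10 mice/group, vehicle controls. Body weight recorded weekly and followed over the first 5 weeks.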
# Mus musculus [11] = test: Toxicity in iv dosed athymic nude mouse xenografted with human NCI-H1435 cells expressing CES2 gene assessed as appearance of cytoplasmic lipid droplets in hepatocytes administered as six injection by hematoxylin/eosin staining-based microscopy; format: organism-based, Hepatocyte; summary of the method: as §2
# Mus musculus [12] = test: Toxicity in athymic nude mouse xenografted with human NCI-H1435 cells expressing CES2 gene assessed as vacuolar degeneration of kidney tissue administered with six iv injection of 3 to 4 mg/kg by hematoxylin/eosin staining-based microscopy; format: organism-based; design: dose 3-4 mg/kg, route intravenous; conditions: in vivo
# Summary of the method: (§5)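 Kidney and ileum taken from the H1435 nude-mouse study (six i.v. injections). Formalin-fixed for 24 h, paraffin-embedded, and cut into 4 µm sections. Sections deparaffinized in xylene, rehydrated through an ethanol series, stained in Harris hematoxylin for 50 s with eosin, then dehydrated and mounted. Morphology assessed by microscopy.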
# NCI-H1435 [13] = test: Antitumor activity against human NCI-H1435 cells expressing CES2 gene xenografted in athymic nude mouse assessed as inhibition of tumor growth at 4 mg/kg, iv administered on day 7, 14 and 21 after tumor implantation; format: functional, organism-based; design: dose 4 mg/kg; summary of the method: as §1
# Homo sapiens = species: Homo sapiens; test: Metabolic stability in human plasma up to 24 hrs by reverse-phase HPLC analysis
# HepG2 [14] = test: Antitumor activity against human HepG2 cells expressing CES2 gene xenografted in NOD/SCID mouse assessed as inhibition of tumor growth at 3 mg/kg, iv administered on day 7, 14 and 21 after tumor implantation; format: functional, organism-based; design: dose 3 mg/kg; summary of the method: as §3
# NCI-H1435 [15] = test: Antitumor activity against human NCI-H1435 cells expressing CES2 gene xenografted in pentyl PABC-doxazolidine-pretreated athymic nude mouse assessed as inhibition of tumor growth at 3 to 4 mg/kg, iv administered on day 70 after tumor implantation; format: functional, organism-based; summary of the method: as §1
# Mus musculus [16] = test: Toxicity in athymic nude mouse xenografted with human NCI-H1435 cells expressing CES2 gene at 3 to 4 mg/kg, iv administered on day 7, 14 and 21 after tumor implantation; format: organism-based; design: dose 3-4 mg/kg, route intravenous; conditions: in vivo
# Mus musculus [17] = test: Toxicity in NOD/SCID mouse xenografted with human HepG2 cells expressing CES2 gene assessed as body weight loss at 5 mg/kg, iv administered on day 7, 14 and 21 after tumor implantation measured after 5 weeks; format: organism-based; design: dose 5 mg/kg, route intravenous; conditions: in vivo, 840 h; summary of the method: as §4
# Mus musculus [18] = test: Toxicity in athymic nude mouse xenografted with human NCI-H1435 cells expressing CES2 gene assessed as vacuolar damage in ileum administered with six iv injection of 3 to 4 mg/kg by hematoxylin/eosin staining-based microscopy; format: organism-based; design: dose 3-4 mg/kg, route intravenous; conditions: in vivo; summary of the method: as §5
# NCI-H1435 [19] = test: Antitumor activity against human NCI-H1435 cells expressing CES2 gene xenografted in athymic nude mouse assessed as reduction in tumor size at 3 to 4 mg/kg, iv administered on day 7, 14 and 21 after tumor implantation; format: functional, organism-based; summary of the method: as §1
smiles,measurement,setting,value
CCCCCOC(=O)Nc1ccc(COC(=O)N2CO[C@@H]3[C@H](C)O[C@@H](O[C@H]4C[C@](O)(C(=O)CO)Cc5c(O)c6c(c(O)c54)C(=O)c4c(OC)cccc4C6=O)C[C@@H]32)cc1,Activity,Mus musculus [1],Toxic
same,inhibition,NCI-H1435 [2],Active
same,Activity,Mus musculus [3],Non-toxic
same,Activity,HepG2 [4],Active
same,Activity,NCI-H1435 [5],inactive
same,mortality,[6],60%
same,Activity,Mus musculus [7],Non-toxic
same,inhibition,HepG2 [8],Active
same,Activity,Mus musculus [9],Non-toxic
same,Activity,Mus musculus [10],Non-toxic
same,Activity,Mus musculus [11],Dose-dependent effect
same,Activity,Mus musculus [12],Non-toxic
same,inhibition,NCI-H1435 [13],Active
same,remaining at 24 h,Homo sapiens,75%
same,inhibition,HepG2 [14],inactive
same,inhibition,NCI-H1435 [15],Active
same,Activity,Mus musculus [16],Non-toxic
same,Activity,Mus musculus [17],10%
same,Activity,Mus musculus [18],Non-toxic
same,Activity,NCI-H1435 [19],inactive
